Measurements reported in ChEMBL document CHEMBL4270651, “Synthesis and evaluation of new designed multiple ligands directed towards both peroxisome proliferator-activated receptor-γ and angiotensin II type 1 receptor” (Eur J Med Chem, 2018).
Active and inactive are the calls of the source. The rule behind the calls is not given here.

What was measured:
[1] = target: T1, Peroxisome proliferator-activated receptor gamma (Homo sapiens) (UniProt P37231); experiment: Transactivation of human PPARgamma expressed in human MCF7 cells harboring pPPRE3-tk-luc reporter at 10 uM after 24 hrs by luciferase reporter gene assay relative to control; assay type: cell-based
T1 sequence (whole entry): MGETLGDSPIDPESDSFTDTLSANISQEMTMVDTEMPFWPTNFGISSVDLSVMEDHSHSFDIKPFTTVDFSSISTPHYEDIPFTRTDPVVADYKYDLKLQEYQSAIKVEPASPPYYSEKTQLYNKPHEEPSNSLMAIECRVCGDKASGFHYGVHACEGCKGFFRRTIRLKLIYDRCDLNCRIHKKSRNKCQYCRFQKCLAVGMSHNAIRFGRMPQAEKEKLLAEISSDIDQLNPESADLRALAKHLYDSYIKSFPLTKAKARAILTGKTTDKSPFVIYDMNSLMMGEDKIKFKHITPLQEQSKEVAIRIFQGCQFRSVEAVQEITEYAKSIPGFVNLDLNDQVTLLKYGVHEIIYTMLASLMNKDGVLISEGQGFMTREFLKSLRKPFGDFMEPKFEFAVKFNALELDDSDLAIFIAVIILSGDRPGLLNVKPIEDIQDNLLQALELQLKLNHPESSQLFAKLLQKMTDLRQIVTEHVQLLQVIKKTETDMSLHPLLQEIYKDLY
In short: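 MCF-7 cells transfected with a pPPRE3tk-luc reporter are exposed to compound (10μM) for 24 h. Luciferase activity is normalized to β-Gal activity and expressed as fold induction over a solvent control set to 1. Three independent experiments are run, each with duplicate transfections. Values are mean ± s.e.m.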

Rattus norvegicus [2] = species on record: Rattus norvegicus; experiment: Blocking activity at AT1 receptor in rat aortic vascular smooth muscle cells assessed as inhibition of angiotensin-2-induced calcium flux at 10 uM preincubated for 20 mins followed by angiotensin-2 addition by Fura-2-AM dye based scanning fluorometric method relative to control
In short: (§1)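 Rat aortic smooth muscle cells. Angiotensin II-mediated intracellular calcium release is followed by fluorescence. A first screen is run at a single concentration. Compounds that pass are retested at various concentrations to derive IC50, with losartan tested in each experiment. Values are expressed as the ratio of the compound's IC50 to losartan's IC50.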

Rattus norvegicus [3] = species on record: Rattus norvegicus; experiment: Ratio of test compound IC50 to losartan IC50 for bocking activity at AT1 receptor in rat aortic vascular smooth muscle cells assessed as inhibition of angiotensin-2-induced calcium flux; in short: as §1
Rattus norvegicus [4] = experiment: Antihypertensive activity in angiotensin 2-induced Wistar rat hypertensive model assessed as reduction in angiotensin 2-induced mean arterial pressure at 6 x 10^-5mol/kg, iv; assay type: functional, organism-based
In short: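 Adult male Wistar rats; angiotensin II given as i.v. bolus at 10-10 mol/kg, with no pretreatment or after i.v. pretreatment at 6.10−5 mol/kg. Read-out is the change in mean arterial pressure in mm Hg, reported as mean ± sem.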

SMILES: CCCCCCCCCCCCOCc1c(Cl)nc(CCCC)n1Cc1ccc(-c2ccccc2-c2nn[nH]n2)cc1
- Activity [1]: Active
- inhibition (Rattus norvegicus [2]): > 50%
- Ratio IC50 (Rattus norvegicus [3]): 43.2

SMILES: CCCCc1ncc(CCCOc2ccc(CC3SC(=O)NC3=O)cc2)n1Cc1ccc(-c2ccccc2-c2nn[nH]n2)cc1 (configuration not stated)
- Activity [1]: inactive
- inhibition (Rattus norvegicus [2]): > 50%
- Ratio IC50 (Rattus norvegicus [3]): 1.1

SMILES: CC(C)(C)OC(=O)c1ccccc1-c1ccc(Cn2cc(COc3ccc(CC4SC(=O)NC4=O)cc3)nn2)cc1 (configuration not stated)
- Activity [1]: Active

SMILES: CCCCc1nc(Cl)c(COc2ccc(/C=C3\SC(=O)NC3=O)cc2)n1Cc1ccc(-c2ccccc2-c2nn[nH]n2)cc1
- Activity [1]: inactive
- inhibition (Rattus norvegicus [2]): < 50%

SMILES: CC(C)(C)OC(=O)c1ccccc1-c1ccc(Cn2cc(CCOc3ccc(CC4SC(=O)NC4=O)cc3)nn2)cc1 (configuration not stated)
- Activity [1]: Active

SMILES: CCCc1nc2c(C)cc(-c3nc4ccccc4n3C)cc2n1Cc1ccc(-c2ccccc2C(=O)O)cc1
- Activity [1]: Active

SMILES: CCCCc1nc(Cl)c(/C=C/C(=O)Oc2ccc(C[C@H](Nc3ccccc3C(=O)OC)C(=O)O)cc2)n1Cc1ccc(-c2ccccc2-c2nn[nH]n2)cc1
- Activity [1]: Active
- inhibition (Rattus norvegicus [2]): > 50%
- Ratio IC50 (Rattus norvegicus [3]): 3.8

SMILES: CCCCc1nc(Cl)c(CCCOc2ccc(CC3SC(=O)NC3=O)cc2)n1Cc1ccc(-c2ccccc2-c2nn[nH]n2)cc1 (configuration not stated)
- Activity [1]: inactive
- inhibition (Rattus norvegicus [2]): > 50%
- Ratio IC50 (Rattus norvegicus [3]): 0.4

SMILES: Cc1c(C)c2c(c(C)c1OCc1ccc(-c3ccccc3C(=O)O)cc1)CCC(C)(COc1ccc(/C=C3\SC(=O)NC3=O)cc1)O2 (configuration not stated)
- Activity [1]: Active

SMILES: COC(=O)c1ccccc1N[C@@H](Cc1ccc(OCC2(C)CCc3c(C)c(O)c(C)c(C)c3O2)cc1)C(=O)O (some centres not stated)
- Activity [1]: Active

SMILES: Cc1c(C)c2c(c(C)c1OCc1ccc(-c3ccccc3C(=O)OC(C)(C)C)cc1)CCC(C)(COc1ccc(/C=C3\SC(=O)NC3=O)cc1)O2 (configuration not stated)
- Activity [1]: Active

SMILES: CCCCCS(=O)(=O)NC(=O)/C=C/c1c(Cl)nc(CCCC)n1Cc1ccc(-c2ccccc2-c2nn[nH]n2)cc1
- Activity [1]: Active
- inhibition (Rattus norvegicus [2]): > 50%
- Ratio IC50 (Rattus norvegicus [3]): 11.1

SMILES: O=C1NC(=O)C(Cc2ccc(OCc3cn(Cc4ccc(-c5ccccc5C(=O)O)cc4)cn3)cc2)S1 (configuration not stated)
- Activity [1]: inactive
- inhibition (Rattus norvegicus [2]): > 50%
- Ratio IC50 (Rattus norvegicus [3]): 3.4

SMILES: CCCCc1nc(Cl)c(COc2ccc(CC3SC(=O)NC3=O)cc2)n1Cc1ccc(-c2ccccc2-c2nn[nH]n2)cc1 (configuration not stated)
- Activity [1]: inactive
- Activity (Rattus norvegicus [4]): Active
- inhibition (Rattus norvegicus [2]): > 50%
- Ratio IC50 (Rattus norvegicus [3]): 6.3

SMILES: O=C1NC(=O)C(Cc2ccc(OCCc3cn(Cc4ccc(-c5ccccc5C(=O)O)cc4)nn3)cc2)S1 (configuration not stated)
- Activity [1]: inactive
- inhibition (Rattus norvegicus [2]): inactive

SMILES: CCCCc1nc(COc2ccc(CC3SC(=O)NC3=O)cc2)cn1Cc1ccc(-c2ccccc2C(=O)O)cc1 (configuration not stated)
- Activity [1]: Active
- inhibition (Rattus norvegicus [2]): > 50%
- Ratio IC50 (Rattus norvegicus [3]): 5

SMILES: CCCCc1nc(Cl)c(CO)n1Cc1ccc(-c2ccccc2-c2nnn[nH]2)cc1
- Activity [1]: inactive
- Activity (Rattus norvegicus [4]): Active
- inhibition (Rattus norvegicus [2]): 78%

SMILES: O=C1NC(=O)C(Cc2ccc(OCc3cn(Cc4ccc(-c5ccccc5C(=O)O)cc4)nn3)cc2)S1 (configuration not stated)
- Activity [1]: inactive
- inhibition (Rattus norvegicus [2]): inactive

SMILES: CCCCc1nc(Cl)c(/C=C/C(=O)Oc2ccc(CC3SC(=O)NC3=O)cc2)n1Cc1ccc(-c2ccccc2-c2nn[nH]n2)cc1 (configuration not stated)
- Activity [1]: Active
- inhibition (Rattus norvegicus [2]): > 50%
- Ratio IC50 (Rattus norvegicus [3]): 3.2

SMILES: CCCCc1nc(CCCOc2ccc(CC3SC(=O)NC3=O)cc2)cn1Cc1ccc(-c2ccccc2C(=O)O)cc1 (configuration not stated)
- Activity [1]: Active
- inhibition (Rattus norvegicus [2]): > 50%
- Ratio IC50 (Rattus norvegicus [3]): 16.2

SMILES: COC(=O)c1ccccc1N[C@@H](Cc1ccc(OCC2(C)CCc3c(C)c(OCc4ccc(-c5ccccc5C(=O)O)cc4)c(C)c(C)c3O2)cc1)C(=O)O (some centres not stated)
- Activity [1]: Active
- inhibition (Rattus norvegicus [2]): inactive

SMILES: CCCCc1c(COc2ccc(CC3SC(=O)NC3=O)cc2)nnn1Cc1ccc(-c2ccccc2C(=O)O)cc1 (configuration not stated)
- Activity [1]: Active
- inhibition (Rattus norvegicus [2]): inactive

SMILES: Cc1c(C)c2c(c(C)c1OCc1ccc(-c3ccccc3C(=O)O)cc1)CCC(C)(COc1ccc(CC3SC(=O)NC3=O)cc1)O2 (configuration not stated)
- Activity [1]: Active
- inhibition (Rattus norvegicus [2]): inactive
